Measurements from ChEMBL document CHEMBL1145056, “Structure-activity relationships of novel cyclic alpha-MSH/beta-MSH hybrid analogues that lead to potent and selective ligands for the human MC3R and human MC5R” (J Med Chem, 2003).
Positions of bridges follow the written chain, without caps; N, C: chain ends. Non-standard residues stand in square brackets, D forms with d. Residues, ends and D or L forms follow the SMILES beside them. d2Nal = N[C@H](Cc1ccc2ccccc2c1)C(=O)O

Columns and labels:
[1] = biological target: T1, Melanocortin receptor 3 (Homo sapiens, UniProt P41968); assay: Inhibition of human Melanocortin 3 receptor
T1 sequence (P41968 whole entry): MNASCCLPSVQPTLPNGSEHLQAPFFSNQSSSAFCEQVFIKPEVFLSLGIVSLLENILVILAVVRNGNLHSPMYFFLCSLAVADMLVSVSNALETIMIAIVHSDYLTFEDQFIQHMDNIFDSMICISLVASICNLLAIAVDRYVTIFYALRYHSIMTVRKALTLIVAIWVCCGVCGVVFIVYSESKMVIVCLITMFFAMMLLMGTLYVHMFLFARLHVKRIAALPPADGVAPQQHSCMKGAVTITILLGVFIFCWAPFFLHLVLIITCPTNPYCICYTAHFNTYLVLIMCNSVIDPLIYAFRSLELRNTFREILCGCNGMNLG

[2] = biological target: T2, Melanocortin receptor 4 (Homo sapiens, UniProt P32245); assay: Inhibition of human melanocortin 4 receptor
T2 sequence (P32245 whole entry): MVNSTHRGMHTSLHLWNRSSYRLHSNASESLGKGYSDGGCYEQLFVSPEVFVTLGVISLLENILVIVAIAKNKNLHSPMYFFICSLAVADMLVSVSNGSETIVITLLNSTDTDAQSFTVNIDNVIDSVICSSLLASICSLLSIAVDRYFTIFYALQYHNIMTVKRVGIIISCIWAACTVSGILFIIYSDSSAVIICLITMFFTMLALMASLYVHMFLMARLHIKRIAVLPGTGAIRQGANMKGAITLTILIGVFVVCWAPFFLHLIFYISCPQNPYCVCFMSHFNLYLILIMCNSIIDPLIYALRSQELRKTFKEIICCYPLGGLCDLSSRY

[3] = biological target: T3, Melanocortin receptor 5 (Homo sapiens, UniProt P33032); assay: Inhibition of human melanocortin 5 receptor
T3 sequence (P33032 whole entry): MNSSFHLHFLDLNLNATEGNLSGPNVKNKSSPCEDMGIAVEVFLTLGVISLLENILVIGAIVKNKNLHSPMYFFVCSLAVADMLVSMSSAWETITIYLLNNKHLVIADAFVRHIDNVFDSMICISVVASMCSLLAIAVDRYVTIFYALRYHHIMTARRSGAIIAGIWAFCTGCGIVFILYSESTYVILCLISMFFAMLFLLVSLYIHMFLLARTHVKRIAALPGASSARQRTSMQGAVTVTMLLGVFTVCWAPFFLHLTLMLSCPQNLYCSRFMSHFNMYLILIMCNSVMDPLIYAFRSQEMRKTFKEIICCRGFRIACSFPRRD

[4] = biological target: T3, Melanocortin receptor 5; assay: (§1) Effective concentration of peptide at 50% maximal cAMP generation; assay type: functional
Outline: (§2)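 Receptor-transfected human MCR HEK293 cells were seeded at 50 000 cells/well 48 h before the assay. The reaction was stopped with ice-cold Tris/EDTA, and lysates were boiled 15 min. cAMP was measured by competitive binding kit.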

[5] = biological target: T1, Melanocortin receptor 3; assay: as §1; assay type: functional; outline: as §2
[6] = biological target: T2, Melanocortin receptor 4; assay: as §1; assay type: functional
[7] = biological target: T3, Melanocortin receptor 5; assay: (§3) Effective concentration of peptide at 50% maximal cAMP generation (10e-10 to 10e-4 M); assay type: functional
Outline: as §2, with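 “assay. Cells were preincubated in EBSS with 0.5 mM IBMX for 1 min at 37 °C, then exposed to peptide (10^-10 to 10^-4 M) for 3 min at 37 °C.” for “assay.”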

[8] = biological target: T2, Melanocortin receptor 4; assay: as §3; assay type: functional
Outline: as §2, with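 “assay. Cells were preincubated in EBSS with 0.5 mM IBMX for 1 min at 37 °C, then exposed to peptide (10^-10 to 10^-4 M) for 3 min at 37 °C.” for “assay.”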

[9] = biological target: T3, Melanocortin receptor 5; assay: Inhibitory activity against human melanocortin receptor human Melanocortin 5 receptor was determined
Outline: (§4)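 Whole-cell competition binding in HEK293 cells stably transfected with human MCRs (CMVneo vector), 50 000 cells/well seeded 48 h before. Binding buffer: MEM, 25 mM HEPES pH 7.4, 0.2% BSA, 1,10-phenanthroline, leupeptin, bacitracin. Cells were incubated with unlabeled peptide (10^-10 to 10^-4 M) and 0.1386 nM [125I-Tyr2]-[Nle4,D-Phe7]α-MSH for 40 min at 37 °C, then washed, lysed (NaOH/Triton X-100) and gamma-counted.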

[10] = biological target: T1, Melanocortin receptor 3; assay: Inhibitory activity against human Melanocortin 3 receptor was determined; outline: as §4
[11] = biological target: T2, Melanocortin receptor 4; assay: Inhibitory activity against human melanocortin receptor human Melanocortin 4 receptor was determined; outline: as §4

Row | IC50 [1] [µM] | IC50 [2] [µM] | IC50 [3] [µM] | EC50 [4] [µM] | EC50 [5] [µM] | EC50 [6] [µM] | EC50 [7] [µM] | EC50 [8] [µM] | Ki [9] [µM] | Ki [10] [µM] | Ki [11] [µM] | SMILES
1 | 0.13 | 0.0034 | 0.18 | 0.19 | > 10 | 0.0061 |  |  |  |  |  | CC(=O)N[C@H]1CSSC[C@@H](C(=O)N2CCC[C@H]2C(=O)N2CCC[C@H]2C(=O)N[C@@H](CCCCN)C(=O)N[C@@H](CC(=O)O)C(N)=O)NC(=O)[C@H](Cc2c[nH]c3ccccc23)NC(=O)[C@H](CCCN=C(N)N)NC(=O)[C@@H](Cc2ccc3ccccc3c2)NC(=O)[C@H](Cc2c[nH]cn2)NC(=O)[C@H](CCC(=O)O)NC1=O
2 | 5.6 | > 10 | 0.01 | > 10 | > 10 | > 10 |  |  |  |  |  | CC(=O)N[C@H]1CSSC[C@H](C(=O)N2CCC[C@H]2C(=O)N2CCC[C@H]2C(=O)N[C@@H](CCCCN)C(=O)N[C@@H](CC(=O)O)C(N)=O)NC(=O)[C@H](Cc2c[nH]c3ccccc23)NC(=O)[C@H](CCCNC(=N)N)NC(=O)[C@@H](Cc2ccccc2)NC(=O)[C@H](Cc2c[nH]cn2)NC(=O)[C@H](CCC(=O)O)NC1=O
3 | 0.2 | 3.7 | 26 |  | > 10 | > 10 | 0.88 |  |  |  |  | CC(=O)N[C@@H]1CSSC[C@@H](C(=O)N2CCC[C@H]2C(=O)N2CCC[C@H]2C(=O)N[C@@H](CCCCN)C(=O)N[C@@H](CC(=O)O)C(N)=O)NC(=O)[C@H](Cc2c[nH]c3ccccc23)NC(=O)[C@H](CCCN=C(N)N)NC(=O)[C@@H](Cc2ccc3ccccc3c2)NC(=O)[C@H](Cc2c[nH]cn2)NC(=O)[C@H](CCC(=O)O)NC1=O
4 | 0.62 | 37 | 0.073 | > 10 | > 10 | > 10 |  |  |  |  |  | CC(=O)N[C@@H]1CSSC[C@@H](C(=O)N2CCC[C@H]2C(=O)N2CCC[C@H]2C(=O)N[C@@H](CCCCN)C(=O)N[C@@H](CC(=O)O)C(N)=O)NC(=O)[C@H](Cc2c[nH]c3ccccc23)NC(=O)[C@H](CCCNC(=N)N)NC(=O)[C@@H](Cc2ccccc2)NC(=O)[C@H](Cc2c[nH]cn2)NC(=O)[C@H](CCC(=O)O)NC1=O
5 | 0.003 | 0.75 | 0.094 | > 10 | > 10 | > 10 |  |  |  |  |  | CC(=O)N[C@@H]1C(=O)N[C@@H](CCC(=O)O)C(=O)N[C@@H](Cc2c[nH]cn2)C(=O)N[C@H](Cc2ccc3ccccc3c2)C(=O)N[C@@H](CCCN=C(N)N)C(=O)N[C@@H](Cc2c[nH]c3ccccc23)C(=O)N[C@H](C(=O)N2CCC[C@H]2C(=O)N2CCC[C@H]2C(=O)N[C@@H](CCCCN)C(=O)N[C@@H](CC(=O)O)C(N)=O)CSSC1(C)C
6 | > 1 | > 10 | > 10 | > 10 | > 10 | > 10 |  |  |  |  |  | CC(=O)N[C@H]1CC(=O)NCCCC[C@@H](C(=O)N2CCC[C@H]2C(=O)N2CCC[C@H]2C(=O)N[C@@H](CCCCN)C(=O)N[C@@H](CC(=O)O)C(N)=O)NC(=O)[C@H](Cc2c[nH]c3ccccc23)NC(=O)[C@H](CCCNC(=N)N)NC(=O)[C@@H](Cc2ccccc2)NC(=O)[C@H](Cc2c[nH]cn2)NC(=O)[C@H](CCC(=O)O)NC1=O
7 | 0.031 | 17 | 97 | > 10 | > 10 |  |  | > 10 |  |  |  | CC(=O)N[C@H]1CSSC[C@@H](C(=O)N2CCC[C@H]2C(=O)N2CCC[C@H]2C(=O)N[C@@H](CCCCN)C(=O)N[C@@H](CC(=O)O)C(N)=O)NC(=O)[C@H](Cc2c[nH]c3ccccc23)NC(=O)[C@H](CCCNC(=N)N)NC(=O)[C@@H](Cc2ccc3ccccc3c2)NC(=O)[C@@H]2CCCN2C(=O)[C@H](CCC(=O)O)NC1=O
8 | > 1 | 3.3 | 0.2 |  | 0.401 | > 10 | 0.38 |  |  |  |  | CC(=O)N[C@H]1CSSC[C@@H](C(=O)N2CCC[C@H]2C(=O)N2CCC[C@H]2C(=O)N[C@@H](CCCCN)C(=O)N[C@@H](CC(=O)O)C(N)=O)NC(=O)[C@H](Cc2c[nH]c3ccccc23)NC(=O)[C@H](CCCNC(=N)N)NC(=O)[C@@H](Cc2ccccc2)NC(=O)[C@@H]2CCCN2C(=O)[C@H](CCC(=O)O)NC1=O
9 | 2.9 | 40 | 15 | > 10 | > 10 | > 10 |  |  |  |  |  | CC(=O)N[C@H]1CSSC[C@H](C(=O)N2CCC[C@H]2C(=O)N2CCC[C@H]2C(=O)N[C@@H](CCCCN)C(=O)N[C@@H](CC(=O)O)C(N)=O)NC(=O)[C@H](Cc2c[nH]c3ccccc23)NC(=O)[C@H](CCCN=C(N)N)NC(=O)[C@@H](Cc2ccc3ccccc3c2)NC(=O)[C@H](Cc2c[nH]cn2)NC(=O)[C@H](CCC(=O)O)NC1=O
10 | 0.43 | 1.1 | 27 | > 10 | 0.0028 | 0.0063 |  |  |  |  |  | CC(=O)N[C@@H]1C(=O)N[C@@H](CCC(=O)O)C(=O)N[C@@H](Cc2c[nH]cn2)C(=O)N[C@H](Cc2ccccc2)C(=O)N[C@@H](CCCN=C(N)N)C(=O)N[C@@H](Cc2c[nH]c3ccccc23)C(=O)N[C@H](C(=O)N2CCC[C@H]2C(=O)N2CCC[C@H]2C(=O)N[C@@H](CCCCN)C(=O)N[C@@H](CC(=O)O)C(N)=O)CSSC1(C)C
11 |  |  |  |  |  |  |  |  | 0.694 | 0.054 | 0.0031 | CC(=O)N[C@H]1CSSC[C@@H](C(=O)N2CCC[C@H]2C(=O)N2CCC[C@H]2C(=O)N[C@@H](CCCCN)C(=O)N[C@@H](CC(=O)O)C(N)=O)NC(=O)CNC(=O)[C@H](Cc2c[nH]c3ccccc23)NC(=O)[C@H](CCCNC(=N)N)NC(=O)[C@@H](Cc2ccc3ccccc3c2)NC(=O)[C@H](Cc2c[nH]cn2)NC(=O)[C@H](CCC(=O)O)NC1=O (Ac-CEH[d2Nal]RWGCPPKD-NH2; disulfide 1-8)
